# From PubChem
# PHOSPHO1 inh: PubChem AID 1565; Phosphoethanolamine/phosphocholine phosphatase (Homo sapiens), Q8TCT1; recombinant PHOSPHO1, absorbance phosphatase assay; inhibition, % at 13.3 µM; hit rate 1.1% among 290,000; in the data active = inhibition above about 60%
# Target sequence (Q8TCT1 whole entry, looked up): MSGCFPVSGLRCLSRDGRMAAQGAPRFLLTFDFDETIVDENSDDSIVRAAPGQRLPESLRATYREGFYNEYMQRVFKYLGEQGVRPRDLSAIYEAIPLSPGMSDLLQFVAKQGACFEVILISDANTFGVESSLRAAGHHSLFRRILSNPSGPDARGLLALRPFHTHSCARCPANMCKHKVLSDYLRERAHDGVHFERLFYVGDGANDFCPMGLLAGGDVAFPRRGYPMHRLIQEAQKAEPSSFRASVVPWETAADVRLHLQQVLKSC
# AI-2 QS mod: Vibrio harveyi AI-2 quorum sensing modulators, primary screen, JMH597 strain, luminescence/OD600 ratio; Vibrio harveyi JMH597 AI-2 luminescence/OD600 ratio, 9 h; stronger effect = lower value; strain lacks LuxN and CqsS sensors; 0 = neutral-control median; activity change, % at 7.5 µM; hit rate 0.4% among 300,000; AID 2094, 2009; in the data active = activity change below about -75%, passing the limit was not always enough; inconclusive = no clear call, values can overlap the other calls;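 also: luminescence divided by OD600 gain over 9 h not by final OD600 alone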
# HSF1 inhib: HSF1 inhibitors in luciferase reporter cells, primary screen, cell-based, NIH3T3, luminescence; NIH3T3-HGL HSE-luciferase, MG132-induced, luminescence 8 h; stronger effect = lower value; activity change, negative = inhibition, % at 7.5 µM (by protocol); hit rate 0.77% among 300,000;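 active = more than half of replicate wells show activity change below -50%, luminescence cut by over half; inconclusive = some wells, but at most half, below -50%; inactive = no replicate well below -50%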;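 also: luciferase reports HSF-1 transcriptional activity via heat shock element; 0% = median of DMSO wells and -100% = zero luminescence signal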
# core dimer inh: inhibitors of HCV core protein dimerization, primary screen, biochemical, TR-FRET, high-throughput. TR-FRET GST/Flag-core106 dimerization, 1536-well. inhibition, % at 5 µM. hit rate 0.33% among 300,000;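 active = inhibition above the mean of all tested compounds plus 3 SD, set per screening campaign, cut at about 45% in these data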
#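 System – GST-tagged and Flag-tagged HCV core protein residues 1-106 · Repeats – one well for each compound · Technique – TR-FRET 671 and 617 nm emission · Doses – one concentration, 5 µM, in 0.5% DMSO · Times – 4 h, 22.5 °C incubation · Also added – Eu donor and XL665 acceptor anti-tag antibodies · Measure – percent inhibition of core106 dimerization signal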
# HSF-1 act: HSF-1 activators, primary screen, NIH3T3-HGL cells, MG132 stress, luminescence, single point | AID 504408, 2011 | hit rate 1.7% among 300,000 | activation, % at 9 µM | NIH3T3-HGL HSF-1 luciferase reporter, 8 h; 100% = twice DMSO control signal;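 active = mean replicate activation of at least 50% with a set share of replicates each reaching 50%; inconclusive = only one of those two conditions met; inactive = mean below 50% and too few replicates reaching it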;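 also: 0% = median of the neutral control wells and 100% = twice that signal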
# ALR inh: inhibitors of human ALR sulfhydryl oxidase, primary screen, biochemical, H2O2 detection, HRP-luminol luminescence, single point. FAD-linked sulfhydryl oxidase ALR (Homo sapiens), P55789. purified ALR, DTT oxidation. inhibition, % (concentration not given with the values). hit rate 3.8% among 290,000;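 active = mean replicate inhibition above about 79%, with every replicate also reaching it, limit read from the data; inconclusive = only one of the two criteria met; inactive = mean below limit and not every replicate reaching it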
# Starred values were filed as active, the others as inactive; ? = inconclusive; . = no result shown. In the library only some 6.8% were active in any assay of this set; here they are far more common.
SMILES,PHOSPHO1 inh,AI-2 QS mod,HSF1 inhib,core dimer inh,HSF-1 act,ALR inh
Cc1cccn2cc(-c3cccc(S(=O)(=O)N4CCOCC4)c3)nc12,-7,6,-4,8,9,96*
CC(C)C(=O)c1ccc(O)c(O)c1,15,8,-4,-2,-1,99*
C(=N\Nc1nc2ccccc2[nH]1)/c1cccc2nccnc12,18,-4,58,-22,64*,9
CCc1ccc2[nH]c(=O)c(CN(Cc3ccco3)C(=S)NCC3CCCO3)cc2c1 (stereo not drawn),-9,0,20,5,49,7
Oc1ccc(/C=N/N(c2ccccc2)c2ccccc2)cc1O,4,49,33,16,83*,99*
COc1cc(C(Nc2ccccn2)c2ccc3ccc(C)nc3c2O)cc(OC)c1O (stereo not drawn),73*,52,130,-5,183*,-13
CC1(C)Cc2c(sc(NC(=O)c3ccc(C(=O)c4ccccc4)cc3)c2C(N)=O)C(C)(C)N1,-34,34,-3,-2,4,-14
CC(/C=N/NC(=O)c1ccncc1)=C\c1ccccc1,27,21,1,-1,13,.
COc1ccc(C2=CC(=O)C[C@H](c3ccc(F)cc3)C2)cc1OC,.,.,.,.,.,-11
Cc1nnsc1-c1onc(C)c1C(=O)O/N=C/c1ccc(Cl)cc1,45,5,-4,2,-9,.
NC(=S)N/N=C/c1ccc(-c2ccc(Cl)c(Cl)c2)o1,81*,-39,14,37,7,72
C=CCNC(=S)NNC(=O)c1cccn(Cc2cccc(Cl)c2)c1=O,79*,2,11,-2,19,33
C[C@H](NC(=O)c1nc[nH]c1C(=O)N[C@@H](CCCCN)C(=O)OC(C)(C)C)C(=O)OCc1ccccc1,.,.,.,.,.,7
Cc1onc(-c2ccccc2)c1C(=O)Nc1nc2c(s1)CCCC2,-9,0,-13,13,3,-6
CCOc1ccc2noc3c2c1C(=O)c1ccccc1-3,62*,20,6,-15,32,-18
Cn1nccc1C(=O)NC(=S)Nc1sc2c(c1C#N)CCCCC2,68*,12,10,5,8,-21
O=C1CCCC/C1=C\Nc1ccc(S(=O)(=O)Nc2cnc3ccccc3n2)cc1,1,-2,.,0,.,1
Cc1nc2ccc(C(=O)Nc3ccc(N(C)C)cc3)cc2s1,.,21,-36,-18,-38,99*
CCCCCN1C=CC(=C2C(=O)c3ccccc3C2=O)C=C1,11,37,-81*,6,-85,10
CCOc1ccccc1NC(=S)N1CCN(c2ccc(O)cc2)CC1,27,-2,2,2,41,99*
Cc1cccc(C)c1OCCNC(=O)C(=O)NCc1ccco1,12,20,0,-10,-18,-19
O=C(c1csc(Nc2cccc3ccccc23)n1)N1CCCC1,-26,16,-4,0,0,-1
Cc1cc(NC(=O)COC(=O)C2CCN(S(=O)(=O)c3ccccc3)CC2)c([N+](=O)[O-])cc1C,22,9,-7,18,-5,-3
COc1cccc(/C=N/Nc2nnc(C)n2N)c1O,5,23,39,-2,68*,54
CCOC(=O)C1=C(C)NC(=S)NC1c1ccc(C)s1 (stereo not drawn),34,-40,8,0,15,.
Cc1nc(SC(C)C(=O)c2c(N)n(C)c(=O)n(C)c2=O)c2c(C)c(C)sc2n1 (stereo not drawn),.,12,5,2,6,91*
COc1ccc(/C=N/NC(=O)CC2N=C(Cc3ccccc3)NNC2=O)cc1OC (stereo not drawn),-11,9,-2,-4,-3,1
CCC(C(=O)NC1CCCCCC1)n1nc(C)c2c(C)n(-c3ccccc3)nc2c1=O (stereo not drawn),65*,2,2,-11,6,-7
CCNc1nc(NCC)nc(N(C)N)n1,40,16,-6,6,9,84*
COc1ccc(C(=O)NC(=S)NNC(=O)c2cccnc2)cc1,-110,5,4,1,18,99*
